Experimental data from ChEMBL document CHEMBL3232915, “Discovery, optimization, and characterization of novel D2 dopamine receptor selective antagonists” (J Med Chem, 2014).
Values belong to the compound of their own block, whether it stands above or below them.

How the values were obtained:
[1] = molecular target: T1, D(2) dopamine receptor (Homo sapiens, UniProt P14416); assay: Antagonist activity at D2 receptor (unknown origin) expressed in Flp-In TREx 293 cells coexpressing chimeric Gqi5 protein assessed as calcium accumulation by Fluo-8AM dye based fluorescence analysis; format: functional, cell-based
T1 sequence (P14416 whole entry): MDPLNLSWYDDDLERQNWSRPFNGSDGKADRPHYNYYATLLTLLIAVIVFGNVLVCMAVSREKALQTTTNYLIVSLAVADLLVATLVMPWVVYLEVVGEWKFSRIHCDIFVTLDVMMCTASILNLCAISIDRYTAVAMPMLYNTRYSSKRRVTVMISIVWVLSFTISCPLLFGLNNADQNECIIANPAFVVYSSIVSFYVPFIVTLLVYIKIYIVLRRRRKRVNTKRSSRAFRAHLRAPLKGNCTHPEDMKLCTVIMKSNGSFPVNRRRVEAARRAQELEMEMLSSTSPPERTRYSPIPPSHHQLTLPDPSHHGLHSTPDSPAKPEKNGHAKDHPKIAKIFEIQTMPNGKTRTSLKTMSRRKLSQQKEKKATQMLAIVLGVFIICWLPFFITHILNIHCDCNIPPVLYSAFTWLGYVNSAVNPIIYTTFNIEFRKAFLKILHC

[2] = molecular target: T1, D(2) dopamine receptor; assay: Antagonist activity at ProLink-tagged D2 receptor (unknown origin) expressed in CHO cells assessed as inhibition of dopamine-stimulated beta-arrestin binding treated for 90 mins prior to dopamine challenge by PathHunter DiscoveRx assay; format: cell-based
[3] = molecular target: T1, D(2) dopamine receptor; assay: Displacement of [3H]methylspiperone from human D2L receptor expressed in HEK cell membrane after 90 mins by scintillation counting analysis; format: cell membranes, HEK293
[4] = test system: CHO; assay: Ratio of AC50 for ProLink-tagged D3 receptor (unknown origin) expressed in CHO cells to AC50 for ProLink-tagged D2 receptor (unknown origin) expressed in CHO cells by beta-arrestin assay; format: cell-based; settings: Homo sapiens
[5] = molecular target: T2, D(3) dopamine receptor (Homo sapiens, UniProt P35462); assay: Displacement of [3H]methylspiperone from human D3 receptor expressed in HEK293 cell membrane after 90 mins by scintillation counting analysis; format: cell membranes
T2 sequence (P35462 whole entry): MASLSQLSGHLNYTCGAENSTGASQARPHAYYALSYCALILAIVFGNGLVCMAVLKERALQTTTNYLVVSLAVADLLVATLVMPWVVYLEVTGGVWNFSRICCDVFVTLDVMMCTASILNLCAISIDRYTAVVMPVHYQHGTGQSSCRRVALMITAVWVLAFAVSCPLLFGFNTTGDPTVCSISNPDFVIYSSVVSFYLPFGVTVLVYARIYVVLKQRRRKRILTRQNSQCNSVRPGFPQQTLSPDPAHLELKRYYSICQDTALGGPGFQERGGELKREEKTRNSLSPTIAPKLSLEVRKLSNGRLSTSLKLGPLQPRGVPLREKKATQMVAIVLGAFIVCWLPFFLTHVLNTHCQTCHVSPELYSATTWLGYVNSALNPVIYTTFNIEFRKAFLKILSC

[6] = molecular target: T2, D(3) dopamine receptor; assay: Antagonist activity at ProLink-tagged D3 receptor (unknown origin) expressed in CHO cells assessed as inhibition of dopamine-stimulated beta-arrestin binding treated for 90 mins prior to dopamine challenge by PathHunter DiscoveRx assay; format: cell-based
[7] = test system: HEK293; assay: Ratio of Ki for human D3 receptor expressed in HEK293 cell membrane to Ki for human D2L receptor expressed in HEK cell membrane; format: cell-based
Outline: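 Competition binding with [3H]methylspiperone on membranes from stable HEK cells. […] Incubation 90 min at room temperature in EBSS with sodium metabisulfite, nonspecific binding with 4 µM (+)-butaclamol, then GF/C filtration and scintillation counting. Ki from IC50 via Cheng–Prusoff.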

[8] = test system: Liver; assay: Intrinsic half-life in mouse liver microsomes; format: ADME
[9] = test system: Caco-2; assay: Apparent permeability from basolateral to apical side in human Caco2 cells; format: ADME, cell-based
[10] = test system: Plasma; assay: Stability of the compound in human plasma assessed as compound remaining after 2 hrs; format: ADME, cell-free
[11] = test system: Caco-2; assay: Apparent permeability from apical to basolateral side in human Caco2 cells; format: ADME, cell-based
[12] = test system: Plasma; assay: Stability of the compound in mouse plasma assessed as compound remaining after 2 hrs; format: ADME, cell-free
[13] = Aqueous kinetic solubility of the compound in PBS buffer; format: physicochemical
[14] = test system: Brain; assay: Cmax in C57BL/6 mouse brain at 30 mg/kg, ip administered as single dose measured within 15 mins after drug challenge; format: ADME, organism-based; design: dose 30 mg/kg, route intraperitoneal; settings: in vivo, 0.25 h
Outline: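 Male C57BL/6 mice (N = 3) got a single 30 mg/kg ip dose in 10% NMP + 20% PEG 400 + 70% of 25% HP-β-CD in water. Plasma and brain concentration–time profiles were measured.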

SMILES: CCN1C(=O)c2ccccc2[S+]([O-])c2ccc(C(=O)NCc3cccc(OC)c3)cc21 (racemic)
- AC50 [1]: 112 nM

SMILES: CCN1C(=O)c2ccccc2[S+]([O-])c2ccc(C(=O)NCc3ccc4c(c3)OCO4)cc21 (racemic)
- AC50 [1]: 353 nM

SMILES: CN1C(=O)c2ccccc2[S+]([O-])c2ccc(C(=O)Nc3ccccc3)cc21 (racemic)
- AC50 [1]: 1580 nM

SMILES: COc1ccc(CNC(=O)c2ccc3c(c2)N(Cc2ccccc2)C(=O)c2ccccc2[S+]3[O-])cc1 (racemic)
- AC50 [1]: 8870 nM

SMILES: CN1C(=O)c2ccccc2[S+]([O-])c2ccc(C(=O)NCCc3cccs3)cc21 (racemic)
- AC50 [2]: 913 nM
- Ki [3]: 190 nM
- AC50 [1]: 89 nM
- Ki [5]: 9200 nM
- AC50 [6]: 20400 nM

SMILES: CCN1C(=O)c2ccccc2[S+]([O-])c2ccc(C(=O)NCc3cc(OC)c(OC)c(OC)c3)cc21 (racemic)
- AC50 [1]: 1770 nM

SMILES: CN(C)CCCNC(=O)c1ccc2c(c1)N(C)C(=O)c1ccccc1[S+]2[O-] (racemic)
- AC50 [1]: 560 nM

SMILES: CCN1C(=O)c2ccccc2[S+]([O-])c2ccc(C(=O)Nc3ccccc3)cc21 (racemic)
- AC50 [1]: 887 nM

SMILES: CCN1C(=O)c2ccccc2[S+]([O-])c2ccc(C(=O)OCc3ccc(OC)cc3)cc21 (racemic)
- AC50 [1]: > 77000 nM

SMILES: COc1ccc(NC(=O)c2ccc3c(c2)N(C)C(=O)c2ccccc2[S+]3[O-])cc1 (racemic)
- AC50 [1]: 353 nM

SMILES: CCN1C(=O)c2ccccc2[S+]([O-])c2ccc(C(=O)Nc3ccc(OC)cc3)cc21 (racemic)
- AC50 [1]: 141 nM

SMILES: CCN1C(=O)c2ccccc2[S+]([O-])c2ccc(C(=O)NCc3ccccc3OC)cc21 (racemic)
- AC50 [1]: 4460 nM

SMILES: COc1ccc(CNC(=O)c2ccc3c(c2)NC(=O)c2ccccc2[S+]3[O-])cc1 (racemic)
- AC50 [1]: 887 nM

SMILES: CCN1C(=O)c2ccccc2[S+]([O-])c2ccc(C(=O)NCc3ccc(C(C)(C)C)cc3)cc21 (racemic)
- AC50 [1]: 353 nM

SMILES: COc1ccc(CNC(=O)c2cccc(N3C(=O)c4ccccc4C3=O)c2)cc1
- AC50 [1]: > 77000 nM

SMILES: CCN1C(=O)c2ccccc2S(=O)(=O)c2ccc(C(=O)NCc3ccc(OC)cc3)cc21
- AC50 [1]: > 77000 nM

SMILES: CCN1C(=O)c2ccccc2[S+]([O-])c2ccc(C(=O)NCCc3ccc(OC)cc3)cc21 (racemic)
- AC50 [1]: 353 nM

SMILES: CCN1C(=O)c2ccccc2[S+]([O-])c2ccc(C(=O)NCc3ccccc3)cc21 (racemic)
- AC50 [1]: 445 nM

SMILES: CN1C(=O)c2ccccc2[S@+]([O-])c2ccc(C(=O)NCCN3CCCC3)cc21
- AC50 [2]: 363 nM
- Ki [3]: 210 nM
- Ratio [4]: 12.6
- AC50 [1]: 70 nM
- Ki [5]: 350 nM
- AC50 [6]: 4570 nM
- Ratio Ki [7]: 1.7

SMILES: CN1C(=O)c2ccccc2[S@+]([O-])c2ccc(C(=O)NCCc3cccs3)cc21
- Ki [5]: 4100 nM
- t1/2 [8]: 24.7 min
- Papp [9]: 23.8 ×10⁻⁶ cm/s
- Stability [10]: 98.4%
- Papp [11]: 18.8 ×10⁻⁶ cm/s
- Stability [12]: 95.2%
- Kinetic_solubility [13]: 113.3 µM
- Cmax [14]: 4.19 µmol/kg

SMILES: CCN1C(=O)c2ccccc2[S@+]([O-])c2ccc(C(=O)N[C@H](C)c3ccc4ccccc4c3)cc21
- AC50 [2]: 2890 nM
- Ki [3]: 290 nM
- Ratio [4]: 11.2
- AC50 [1]: 353 nM
- Ki [5]: 3400 nM
- AC50 [6]: 32400 nM
- Ratio Ki [7]: 11.7

SMILES: CN1C(=O)c2ccccc2[S+]([O-])c2ccc(C(=O)NCCN3CCCCC3)cc21 (racemic)
- AC50 [1]: 112 nM

SMILES: CCN1C(=O)c2ccccc2[S@+]([O-])c2ccc(C(=O)N[C@H](C)c3ccc(Br)cc3)cc21
- AC50 [2]: 1290 nM
- Ki [3]: 530 nM
- Ratio [4]: 7.1
- AC50 [1]: 223 nM
- Ki [5]: 880 nM
- AC50 [6]: 9130 nM
- Ratio Ki [7]: 1.7

SMILES: CN1C(=O)c2ccccc2[S@@+]([O-])c2ccc(C(=O)NCCc3cccs3)cc21
- AC50 [2]: > 77000 nM
- Ki [3]: > 50000 nM
- AC50 [1]: > 77000 nM
- Ki [5]: > 50000 nM
- AC50 [6]: > 77000 nM

SMILES: CCN1C(=O)c2ccccc2[S+]([O-])c2ccc(C(=O)N(C)Cc3ccc(OC)cc3)cc21 (racemic)
- AC50 [1]: > 77000 nM

SMILES: CCN1C(=O)c2ccccc2[S+]([O-])c2ccc(NC(=O)Cc3ccc(OC)cc3)cc21 (racemic)
- AC50 [1]: 705 nM

SMILES: CCN(Cc1ccccc1)C(=O)c1ccc2c(c1)N(CC)C(=O)c1ccccc1[S+]2[O-] (racemic)
- AC50 [1]: 56000 nM

SMILES: CCN1C(=O)c2ccccc2[S+]([O-])c2ccc(C(=O)NCc3ccc(S(C)(=O)=O)cc3)cc21 (racemic)
- AC50 [1]: 353 nM

SMILES: CCN1C(=O)c2ccccc2Sc2ccc(C(=O)NCc3ccc(OC)cc3)cc21
- AC50 [1]: 705 nM

SMILES: COc1ccc(CNC(=O)c2ccc3c(c2)C(=O)c2ccccc2C3=O)cc1
- AC50 [1]: > 77000 nM

SMILES: CCN1C(=O)c2ccccc2[S+]([O-])c2ccc(NC(=O)Cc3ccc(F)cc3)cc21 (racemic)
- AC50 [1]: 223 nM

SMILES: CCN1C(=O)c2ccccc2[S+]([O-])c2ccc(C(=O)NC(C)c3ccccc3)cc21 (racemic)
- AC50 [1]: 560 nM

SMILES: CN1C(=O)c2ccccc2[S+]([O-])c2ccc(C(=O)NCCN3CCCC3)cc21 (racemic)
- AC50 [1]: 89 nM

More lines, main results first:

- AC50 [2]: 2890 nM
- Ki [3]: 310 nM
- AC50 [1]: 445 nM
- Ki [5]: 21000 nM
- AC50 [6]: 14500 nM
SMILES: CN1C(=O)c2ccccc2[S@+]([O-])c2ccc(C(=O)NCc3cccnc3)cc21
- Ratio [4]: 5
- Ratio Ki [7]: 70

- AC50 [1]: 223 nM
SMILES: CN1C(=O)c2ccccc2[S+]([O-])c2ccc(C(=O)NCc3ccccc3)cc21 (racemic)

- AC50 [2]: 576 nM
- Ki [3]: 90 nM
- AC50 [1]: 56 nM
- Ki [5]: 230 nM
- AC50 [6]: 3240 nM
SMILES: CCN1C(=O)c2ccccc2[S@+]([O-])c2ccc(C(=O)NCc3ccc(F)cc3)cc21
- Ratio [4]: 5.6
- Ratio Ki [7]: 2.6

- AC50 [1]: 353 nM
SMILES: CN1C(=O)c2ccccc2[S+]([O-])c2ccc(C(=O)NCc3ccc(F)cc3)cc21 (racemic)

- AC50 [1]: 509 nM
SMILES: CCN1C(=O)c2ccccc2[S+]([O-])c2ccc(C(=O)NCc3ccc(Cl)cc3)cc21 (racemic)

- AC50 [1]: 89 nM
SMILES: CCN1C(=O)c2ccccc2[S+]([O-])c2ccc(C(=O)NCc3ccc(F)cc3)cc21 (racemic)

- AC50 [1]: 112 nM
SMILES: COc1ccc(CNC(=O)c2ccc3c(c2)N(C)C(=O)c2ccccc2[S+]3[O-])cc1 (racemic)

- AC50 [1]: 705 nM
SMILES: CCCN1C(=O)c2ccccc2[S+]([O-])c2ccc(C(=O)NCc3ccc(OC)cc3)cc21 (racemic)

- AC50 [1]: 281 nM
SMILES: CN1C(=O)c2ccccc2[S+]([O-])c2ccc(C(=O)NCc3cccc(Cl)c3)cc21 (racemic)

- AC50 [1]: 281 nM
SMILES: CN1C(=O)c2ccccc2[S+]([O-])c2ccc(C(=O)NCc3cccnc3)cc21 (racemic)

- AC50 [1]: 71 nM
SMILES: CN1C(=O)c2ccccc2[S+]([O-])c2ccc(C(=O)NCc3ccc(Br)cc3)cc21 (racemic)

- AC50 [2]: 1020 nM
- Ki [3]: 240 nM
- AC50 [1]: 89 nM
- Ki [5]: 370 nM
- AC50 [6]: 4570 nM
SMILES: CN1C(=O)c2ccccc2[S@+]([O-])c2ccc(C(=O)NCc3ccc(Br)cc3)cc21
- Ratio [4]: 4.5
- Ratio Ki [7]: 1.5

- AC50 [1]: 11200 nM
SMILES: CN1C(=O)c2ccccc2[S+]([O-])c2ccc(C(=O)NCc3ccccn3)cc21 (racemic)

- AC50 [1]: 177 nM
SMILES: CCN1C(=O)c2ccccc2[S+]([O-])c2ccc(C(=O)NCc3ccc(C)cc3)cc21 (racemic)

- AC50 [1]: 141 nM
SMILES: CCN1C(=O)c2ccccc2[S+]([O-])c2ccc(C(=O)NCc3ccc(C#N)cc3)cc21 (racemic)

- AC50 [1]: 223 nM
SMILES: CCN1C(=O)c2ccccc2[S+]([O-])c2ccc(C(=O)NCc3ccc(SC)cc3)cc21 (racemic)

- AC50 [1]: 141 nM
SMILES: CCN1C(=O)c2ccccc2[S+]([O-])c2ccc(C(=O)NCc3ccc(C(F)(F)F)cc3)cc21 (racemic)

- AC50 [2]: 257 nM
- Ki [3]: 23 nM
- AC50 [1]: 112 nM
- Ki [5]: 130 nM
- AC50 [6]: 1620 nM
SMILES: CCN1C(=O)c2ccccc2[S@+]([O-])c2ccc(C(=O)NCc3ccc(C#N)cc3)cc21
- Ratio [4]: 6.3
- Ratio Ki [7]: 5.7

- AC50 [2]: 2890 nM
- AC50 [1]: 280 nM
- AC50 [6]: 10200 nM
SMILES: CN1C(=O)c2ccccc2[S@+]([O-])c2ccc(C(=O)NCc3ccc(Cl)cc3)cc21
- Ratio [4]: 4.5

- AC50 [1]: 141 nM
SMILES: CN1C(=O)c2ccccc2[S+]([O-])c2ccc(C(=O)NCc3ccc(Cl)cc3)cc21 (racemic)
